Activity calls are given as the source filed them. The rule behind the calls is not given here.
What was measured:
Hepatitis C virus [1] = test: Inhibition of wild type recombinant C terminal His6-tagged HCV1b NS5B Cdelta21 RNA dependent RNA polymerase activity expressed in Escherichia coli JM109 (DE3) using poly rA/U12 template primer by liquid scintillation counting; parameters: species or system Hepatitis C virus subtype 1b; details: JM 109
Method in brief: (§1)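 Radiometric RdRp assay with His6-tagged NS5BCΔ21 (wild type or P495L, M423T, M414T mutants) purified from E. coli JM109(DE3) by Ni-NTA. Template-primer poly rA/U12. Compounds diluted serially in DMSO. Started with 1.0 mM MnCl2, stopped with ice-cold 10% TCA plus 0.5 mM pyrophosphate. Incorporated UTP TCA-precipitated on GF-B filters and scintillation counted. Activity set relative to DMSO control. IC50 from nonlinear fit of 8–12 concentrations, duplicate, two independent experiments.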

Hepatitis C virus [2] = test: Inhibition of recombinant HCV1b NS5B Cdelta21 RNA dependent RNA polymerase M423T mutant TP2 binding site using poly rA/U12 template primer by liquid scintillation counting; parameters: species or system Hepatitis C virus subtype 1b; method in brief: as §1
BHK = test: Inhibition of intracellular HCV NS5B RNA dependent RNA polymerase activity expressed in BHK cells at 100 uM after 42 hrs by renilla luciferase reporter gene assay; format: cell-based; details: Hepacivirus hominis
Method in brief: (§2)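 BHK-NS5B-FRLuc reporter cells (DMEM, 10% heat-inactivated FBS, G418 1 mg/mL, blasticidin 10 µg/mL, 37°C, 5% CO2) treated with 100 µM compound or matching 1% DMSO for 42 hr. Lysates read by dual luciferase. Viability taken as firefly signal versus DMSO. Polymerase inhibition taken as percent reduction of Renilla/firefly ratio versus DMSO. At least three independent experiments in duplicate.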

[3] = Cytotoxicity against BHK cells assessed as cell viability by firefly luciferase reporter gene assay; format: cell-based, Mesocricetus auratus; details: hamster; method in brief: as §2
Hepatitis C virus [4] = test: Inhibition of wild type recombinant C terminal His6-tagged HCV1b NS5B Cdelta21 RNA dependent RNA polymerase activity expressed in Escherichia coli JM109 (DE3) at 100 uM using poly rA/U12 template primer by liquid scintillation counting; parameters: species or system Hepatitis C virus subtype 1b
Method in brief: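 Radiometric RdRp assay with wild-type NS5BCΔ21 (genotype 1b), C-terminal His6, Ni-NTA purified from E. coli JM109(DE3); poly rA/U12 template-primer. Compounds from 10 mM DMSO stocks, single-point at 100 µM. Started with 1.0 mM MnCl2, stopped with ice-cold 10% TCA/0.5 mM pyrophosphate. Incorporated radioactive UTP TCA-precipitated on GF-B filters, scintillation-counted; activity relative to DMSO control set at 100%.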

Hepatitis C virus [5] = test: Ratio of IC50 for recombinant HCV1b NS5B Cdelta21 RNA dependent RNA polymerase M423T mutant TP2 binding site to IC50 for wild type recombinant C terminal His6-tagged HCV1b NS5B Cdelta21 RNA dependent RNA polymerase; parameters: species or system Hepatitis C virus subtype 1b
Hepatitis C virus [6] = test: Ratio of IC50 for recombinant HCV1b NS5B Cdelta21 RNA dependent RNA polymerase M414T mutant PP1 binding site to IC50 for wild type recombinant C terminal His6-tagged HCV1b NS5B Cdelta21 RNA dependent RNA polymerase; parameters: species or system Hepatitis C virus subtype 1b
Hepatitis C virus [7] = test: Inhibition of recombinant HCV1b NS5B Cdelta21 RNA dependent RNA polymerase M414T mutant PP1 binding site using poly rA/U12 template primer by liquid scintillation counting; parameters: species or system Hepatitis C virus subtype 1b; method in brief: as §1
Hepatitis C virus [8] = test: Ratio of IC50 for recombinant HCV1b NS5B Cdelta21 RNA dependent RNA polymerase P495L mutant TP1 binding site to IC50 for wild type recombinant C terminal His6-tagged HCV1b NS5B Cdelta21 RNA dependent RNA polymerase; parameters: species or system Hepatitis C virus subtype 1b
Hepatitis C virus [9] = test: Inhibition of recombinant HCV1b NS5B Cdelta21 RNA dependent RNA polymerase P495L mutant TP1 binding site using poly rA/U12 template primer by liquid scintillation counting; parameters: species or system Hepatitis C virus subtype 1b; method in brief: as §1

| SMILES | IC50 (Hepatitis C virus [1]) [µM] | IC50 (Hepatitis C virus [2]) [µM] | inhibition (BHK) | CC50 [3] [µM] | inhibition at 100 µM (Hepatitis C virus [4]) [%] | Ratio IC50 (Hepatitis C virus [5]) | Ratio IC50 (Hepatitis C virus [6]) | IC50 (Hepatitis C virus [7]) [µM] | Ratio IC50 (Hepatitis C virus [8]) | IC50 (Hepatitis C virus [9]) [µM] |
| --- | --- | --- | --- | --- | --- | --- | --- | --- | --- | --- |
| O=C(O)c1ccc(Nc2nnc(-c3ccccc3)c(=O)[nH]2)cc1O | 46.2 | > 250 | 45.1% | > 100 | ≥ 50 | >4.5 | <=1.4 | 52.1 | <=1.4 | 40.6 |
| Cn1cc(C(=O)N2CCN(C(=O)c3ccc(F)cc3F)CC2)c2nn(-c3ccccc3)c(=O)c-2c1 | 39.5 | > 250 | 43.3% | > 100 | ≥ 50 | >4.5 | <=1.4 | 44.8 | <=1.4 | 41 |
| COc1cc(O)c2c(c1)oc(=O)c1c3cc(O)c(O)cc3oc21 [WEDELOLACTONE] | 34 | – | – | – | – | – | – | – | – | – |
| CC1CS(=O)(=O)N(c2ccc(S(=O)(=O)Nc3cccc4cccnc34)cc2)C1=O (stereo unspecified) | 36.7 | > 250 | 40.5% | > 100 | ≥ 50 | >4.5 | <=1.4 | 36.1 | <=1.4 | 43 |
| C/C(=N\Nc1ncnc2ccccc12)C(=O)O | 16 | 127 | 62.4% | > 100 | ≥ 50 | 7.9 | <=1.4 | 22.9 | <=1.4 | 14.2 |
| COc1cc(/C=N/Nc2ccccc2C(=O)O)cc(Br)c1O | 20.3 | 172 | 57.8% | > 100 | ≥ 50 | 8.5 | <=1.4 | 23.7 | <=1.4 | 19.2 |
| CCOC(=O)/C(C#N)=C\c1cn(CCC(=O)O)nc1-c1ccc(F)cc1 | 33 | > 250 | 44.2% | > 100 | ≥ 50 | >4.5 | <=1.4 | 28.6 | <=1.4 | 34.3 |
| O=C(CCS(=O)(=O)c1ccccc1)N1CCN(C(=O)CCS(=O)(=O)c2ccccc2)CC1 | 33.1 | > 250 | 42.1% | > 100 | ≥ 50 | >4.5 | <=1.4 | 37.8 | <=1.4 | 33.5 |
| Cc1cc(O)c(C(c2ccc(Cl)c(Cl)c2)c2c(O)cc(C)oc2=O)c(=O)o1 | 56.8 | > 250 | inactive | > 100 | ≥ 50 | >4.5 | <=1.4 | 62.4 | <=1.4 | 63.8 |
